From ChEMBL document CHEMBL3588805, “Characterization and Biological Activities of Ocellatin Peptides from the Skin Secretion of the Frog Leptodactylus pustulatus” (J Nat Prod, 2015)
In brackets after ≈: the same amount, converted by molar mass. Activity calls are given as the source filed them. No cut-off for these calls is given here. Where a SMILES comes first, the peptide text is derived from it.

Assays:
[1] = system: Salmonella enterica; test: Antibacterial activity against Salmonella choleraesuis ATCC 14028 assessed as inhibition of visible bacterial growth incubated at 37 degC for 24 hrs by CLSI protocol based method; format: functional; details: ATCC 14028, 24 h
Summary of the method: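 Strain grown at 37 °C in Mueller-Hinton broth to log phase (1 × 10^8 CFU/mL). Broth microdilution per CLSI (2012) with 2-fold peptide dilutions in Mueller-Hinton broth, 6.25–800 μg/mL, final inoculum 5 × 10^5 CFU/mL. Incubated 24 h, 37 °C, aerobic. MIC is the lowest concentration giving absorbance below 0.05 at 600 nm. Meropenem control. Triplicate, two independent experiments.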

[2] = Cytotoxicity against mouse NIH/3T3 cells at antibacterial MIC (Escherichia coli ATCC 25922) assessed as reduction in cell index incubated for 60 hrs; format: cell-based; details: nih3t3, 60 h
[3] = system: Escherichia coli; test: Antibacterial activity against Escherichia coli ATCC 25922 assessed as inhibition of visible bacterial growth incubated at 37 degC for 24 hrs by CLSI protocol based method; format: functional; details: ATCC 25922, 24 h
Summary of the method: (§1)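 Broth microdilution per CLSI 2012. Strains grown at 37 °C in Mueller-Hinton broth to log phase (1 × 10^8 CFU/mL). Peptide 2-fold serial dilutions, 6.25–800 μg/mL, in Mueller-Hinton broth; final inoculum 5 × 10^5 CFU/mL per well. Aerobic incubation 24 h at 37 °C. MIC is the lowest concentration with no visible growth (A600 < 0.05). Meropenem control for Gram-negatives, oxacillin for S. aureus. Triplicate, two independent experiments.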

[4] = system: Staphylococcus aureus; test: Antibacterial activity against Staphylococcus aureus […] assessed as inhibition of visible bacterial growth incubated at 37 degC for 24 hrs by CLSI protocol based method; format: functional; summary of the method: as §1
[5] = Toxicity in human RBC assessed as induction of hemolysis at 800 ug/mL incubated for 1 hr at 37 degC; format: cell-based, Erythrocyte; details: human red blood cells (RBC), read-out: Activity
Summary of the method: (§2)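 Human RBCs collected in EDTA (1.8 mg/mL), washed three times, resuspended in 0.85% saline, mixed with an equal volume of peptide solution (100–800 μg/mL). 1 h at 37 °C, centrifuged at 10000g for 1 min, supernatant absorbance read at 550 nm. Saline and 0.1% (v/v) Triton X as 0 and 100% controls. % hemolysis = (A peptide − A saline)/(A Triton − A saline) × 100.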

[6] = system: Klebsiella pneumoniae; test: Antibacterial activity against Klebsiella pneumoniae ATCC 700603 assessed as inhibition of visible bacterial growth incubated at 37 degC for 24 hrs by CLSI protocol based method; format: functional; details: ATCC 700603, 24 h; summary of the method: as §1
[7] = Toxicity in human RBC assessed as induction of hemolysis at antibacterial MIC (Escherichia coli ATCC 25922) incubated for 1 hr at 37 degC; format: cell-based, Erythrocyte; details: human red blood cells (RBC), read-out: Activity; summary of the method: as §2
[8] = system: Escherichia coli; test: Induction of morphological changes in Escherichia coli ATCC 25922 assessed as cell cytoplasmic content release at 190 uM incubated for 24 hrs by atomic force microscopy; format: functional, organism-based
[9] = system: Escherichia coli; test: Induction of cell envelope morphological changes in Escherichia coli ATCC 25922 at 190 uM incubated for 24 hrs by atomic force microscopy; format: functional, organism-based
[10] = system: Escherichia coli; test: Induction of morphological changes in Escherichia coli ATCC 25922 assessed as cell shape changes release at 190 uM incubated for 24 hrs by atomic force microscopy; format: functional, organism-based
[11] = system: Escherichia coli; test: Induction of morphological changes in Escherichia coli ATCC 25922 assessed as reduction in number of pili at 190 uM incubated for 24 hrs by atomic force microscopy; format: functional, organism-based
[12] = system: Escherichia coli; test: Induction of morphological changes in Escherichia coli ATCC 25922 assessed as cell structural perturbation at 190 uM incubated for 24 hrs by atomic force microscopy; format: functional, organism-based

Compound	MIC [1]	Activity [2]	MIC [3]	MIC [4]	hemolysis at 1 h, 800 ug/mL [5]	MIC [6]	hemolysis at 1 h [7]	Activity [8]	Activity [9]	Activity [10]	Activity [11]	Activity [12]
CC[C@H](C)[C@H](NC(=O)[C@H](CCCCN)NC(=O)CNC(=O)[C@H](CCSC)NC(=O)[C@H](C)NC(=O)[C@H](Cc1cnc[nH]1)NC(=O)[C@H](C)NC(=O)[C@@H](NC(=O)[C@H](CC(C)C)NC(=O)[C@H](CCC(N)=O)NC(=O)[C@H](CCCCN)NC(=O)CNC(=O)[C@H](C)NC(=O)[C@H](CC(=O)O)NC(=O)[C@H](CCCCN)NC(=O)[C@@H](NC(=O)[C@@H](NC(=O)[C@H](CC(=O)O)NC(=O)[C@H](Cc1ccccc1)NC(=O)[C@@H](NC(=O)CN)C(C)C)[C@@H](C)CC)[C@@H](C)CC)C(C)C)C(=O)N[C@@H](C)C(=O)N[C@@H](CCC(=O)O)C(=O)N[C@@H](CCCCN)C(=O)N[C@H](C(N)=O)C(C)C (H-GVFDIIKDAGKQLVAHAMGKIAEKV-NH2)	> 300 µM	Non-toxic	300 µM (≈ 791 µg/mL)	> 300 µM	1.98%	> 300 µM	1.98%					
CC[C@H](C)[C@H](NC(=O)[C@H](CCCCN)NC(=O)CNC(=O)[C@@H](NC(=O)[C@H](C)NC(=O)[C@H](Cc1cnc[nH]1)NC(=O)[C@H](C)NC(=O)[C@@H](NC(=O)[C@H](CC(C)C)NC(=O)[C@H](CCC(N)=O)NC(=O)[C@H](CCCCN)NC(=O)CNC(=O)[C@H](C)NC(=O)[C@H](CC(=O)O)NC(=O)[C@H](CCCCN)NC(=O)[C@@H](NC(=O)[C@@H](NC(=O)[C@H](CC(=O)O)NC(=O)[C@H](Cc1ccccc1)NC(=O)[C@@H](NC(=O)CN)C(C)C)[C@@H](C)CC)[C@@H](C)CC)C(C)C)[C@@H](C)O)C(=O)N[C@@H](C)C(=O)N[C@@H](CCC(=O)O)C(=O)N[C@@H](CCCCN)C(=O)N[C@H](C(N)=O)C(C)C (H-GVFDIIKDAGKQLVAHATGKIAEKV-NH2)	> 310 µM	Non-toxic	> 310 µM	> 310 µM	0%	> 310 µM	0%					
CC[C@H](C)[C@H](NC(=O)[C@H](CCCCN)NC(=O)CNC(=O)[C@H](CCSC)NC(=O)[C@H](C)NC(=O)[C@H](Cc1cnc[nH]1)NC(=O)[C@H](C)NC(=O)[C@@H](NC(=O)[C@H](CC(C)C)NC(=O)[C@H](CCC(N)=O)NC(=O)[C@H](CCCNC(=N)N)NC(=O)CNC(=O)[C@H](C)NC(=O)[C@H](CC(=O)O)NC(=O)[C@H](CCCCN)NC(=O)[C@@H](NC(=O)[C@@H](NC(=O)[C@H](CC(=O)O)NC(=O)[C@H](Cc1ccccc1)NC(=O)[C@@H](NC(=O)CN)C(C)C)[C@@H](C)CC)[C@@H](C)CC)C(C)C)C(=O)N[C@@H](C)C(=O)N[C@@H](CCC(=O)O)C(=O)N[C@@H](CCCCN)C(=O)N[C@H](C(N)=O)C(C)C (H-GVFDIIKDAGRQLVAHAMGKIAEKV-NH2)	> 300 µM	Non-toxic	300 µM (≈ 800 µg/mL)	> 300 µM	4.05%	> 300 µM	4.05%					
CC[C@H](C)[C@H](NC(=O)[C@H](CC(C)C)NC(=O)[C@H](CCC(N)=O)NC(=O)[C@H](CCCCN)NC(=O)CNC(=O)[C@H](C)NC(=O)CNC(=O)[C@H](CCCCN)NC(=O)[C@@H](NC(=O)[C@@H](NC(=O)[C@H](CC(=O)O)NC(=O)[C@H](Cc1ccccc1)NC(=O)[C@@H](NC(=O)CN)C(C)C)[C@@H](C)CC)[C@@H](C)CC)C(=O)N[C@@H](C)C(=O)N[C@@H](Cc1cnc[nH]1)C(=O)N[C@@H](C)C(=O)N[C@@H](CCSC)C(=O)N[C@@H](CCC(=O)O)C(=O)N[C@@H](CCCCN)C(=O)N[C@H](C(=O)N[C@@H](C)C(=O)N[C@@H](CCC(=O)O)C(=O)N[C@@H](CCCCN)C(=O)N[C@H](C(=O)NCC(=O)N[C@@H](CC(C)C)C(=O)N[C@@H](CC(N)=O)C(=O)N[C@@H](CCCCN)C(=O)N[C@@H](CC(=O)O)C(=O)NCC(=O)N[C@@H](CC(N)=O)C(=O)O)C(C)C)[C@@H](C)CC (H-GVFDIIKGAGKQLIAHAMEKIAEKVGLNKDGN-OH)	> 240 µM	Non-toxic	120 µM (≈ 404 µg/mL)	> 240 µM	0.69%	> 240 µM	0%					
CC[C@H](C)[C@H](NC(=O)[C@H](CCCCN)NC(=O)CNC(=O)[C@H](CCSC)NC(=O)[C@H](C)NC(=O)[C@H](Cc1cnc[nH]1)NC(=O)[C@H](C)NC(=O)[C@@H](NC(=O)[C@H](CC(C)C)NC(=O)[C@H](CCC(N)=O)NC(=O)[C@H](CCCCN)NC(=O)CNC(=O)[C@H](C)NC(=O)CNC(=O)[C@H](CCCCN)NC(=O)[C@@H](NC(=O)[C@@H](NC(=O)[C@H](CC(=O)O)NC(=O)[C@H](Cc1ccccc1)NC(=O)[C@@H](NC(=O)CN)C(C)C)[C@@H](C)CC)[C@@H](C)CC)[C@@H](C)CC)C(=O)N[C@@H](C)C(=O)N[C@@H](CCC(=O)O)C(=O)N[C@@H](CCCCN)C(=O)N[C@H](C(N)=O)C(C)C (H-GVFDIIKGAGKQLIAHAMGKIAEKV-NH2)	310 µM (≈ 804 µg/mL)	Non-toxic	80 µM (≈ 208 µg/mL)	> 310 µM	4.29%	310 µM (≈ 804 µg/mL)	0.19%					
CC[C@H](C)[C@H](NC(=O)[C@H](CCCCN)NC(=O)CNC(=O)[C@H](CCSC)NC(=O)[C@H](C)NC(=O)[C@H](Cc1cnc[nH]1)NC(=O)[C@H](C)NC(=O)[C@@H](NC(=O)[C@H](CC(C)C)NC(=O)[C@H](CCC(N)=O)NC(=O)[C@H](CCCCN)NC(=O)CNC(=O)[C@H](C)NC(=O)CNC(=O)[C@H](CCCCN)NC(=O)[C@@H](NC(=O)[C@@H](NC(=O)[C@H](CC(=O)O)NC(=O)[C@H](Cc1ccccc1)NC(=O)[C@@H](NC(=O)CN)C(C)C)[C@@H](C)CC)[C@@H](C)CC)[C@@H](C)CC)C(=O)N[C@@H](C)C(=O)N[C@@H](CCC(=O)O)C(=O)N[C@@H](CCCCN)C(=O)N[C@H](C(=O)NCC(=O)N[C@@H](CC(C)C)C(=O)N[C@@H](CC(N)=O)C(=O)N[C@@H](CCCCN)C(=O)N[C@@H](CC(=O)O)C(=O)NCC(=O)N[C@@H](CC(N)=O)C(=O)O)C(C)C (H-GVFDIIKGAGKQLIAHAMGKIAEKVGLNKDGN-OH)	240 µM (≈ 791 µg/mL)	Non-toxic	60 µM (≈ 198 µg/mL)	240 µM (≈ 791 µg/mL)	13.7%	> 240 µM	0.06%	Active	Active	Active	Active	Active
CC[C@H](C)[C@H](NC(=O)[C@H](CCCCN)NC(=O)CNC(=O)[C@H](CCSC)NC(=O)[C@H](C)NC(=O)[C@H](CCCNC(=N)N)NC(=O)[C@H](C)NC(=O)[C@@H](NC(=O)[C@H](CC(C)C)NC(=O)[C@H](CCC(N)=O)NC(=O)[C@H](CCCCN)NC(=O)CNC(=O)[C@H](C)NC(=O)CNC(=O)[C@H](CCCCN)NC(=O)[C@@H](NC(=O)[C@@H](NC(=O)[C@H](CC(=O)O)NC(=O)[C@H](Cc1ccccc1)NC(=O)[C@@H](NC(=O)CN)C(C)C)[C@@H](C)CC)[C@@H](C)CC)[C@@H](C)CC)C(=O)N[C@@H](C)C(=O)N[C@@H](CCC(=O)O)C(=O)N[C@@H](CCCCN)C(=O)N[C@H](C(=O)NCC(=O)N[C@@H](CC(C)C)C(=O)N[C@@H](CC(N)=O)C(=O)N[C@@H](CCCCN)C(=O)N[C@@H](CC(=O)O)C(=O)NCC(=O)N[C@@H](CC(N)=O)C(=O)O)C(C)C (H-GVFDIIKGAGKQLIARAMGKIAEKVGLNKDGN-OH)	240 µM (≈ 795 µg/mL)	Non-toxic	60 µM (≈ 199 µg/mL)	240 µM (≈ 795 µg/mL)	8.09%	240 µM (≈ 795 µg/mL)	0%					
CC[C@H](C)[C@H](NC(=O)[C@H](C)NC(=O)[C@H](Cc1cnc[nH]1)NC(=O)[C@H](C)NC(=O)[C@@H](NC(=O)[C@H](CC(C)C)NC(=O)[C@H](CC(=O)O)NC(=O)[C@H](CCCCN)NC(=O)CNC(=O)[C@H](C)NC(=O)CNC(=O)[C@H](CCCCN)NC(=O)[C@@H](NC(=O)[C@@H](NC(=O)[C@H](CC(=O)O)NC(=O)[C@@H](NC(=O)[C@@H](NC(=O)CN)C(C)C)[C@@H](C)CC)[C@@H](C)CC)[C@@H](C)CC)[C@@H](C)CC)C(=O)NCC(=O)N[C@@H](CCCCN)C(=O)N[C@@H](CC(C)C)C(=O)N[C@@H](C)C(=O)N[C@@H](CCC(=O)O)C(=O)N[C@@H](CCCCN)C(=O)N[C@H](C(N)=O)C(C)C (H-GVIDIIKGAGKDLIAHAIGKLAEKV-NH2)	> 320 µM	Non-toxic	320 µM (≈ 809 µg/mL)	> 320 µM	0.69%	> 320 µM	0.69%					
